Data: ChEMBL document CHEMBL5030505, “Assessment of NR4A Ligands That Directly Bind and Modulate the Orphan Nuclear Receptor Nurr1” (J Med Chem, 2020)
Calls of active or inactive are those of the source. The calls are words filed in the database; no cut-off is given here.

Key:
Type in all cases: cell-based
HEK293T = assay: Modulation of Gal4-fused VP16 expressed in HEK293T cells co-transfected with UAS repoter gene assessed as decrease in luciferase activity at 1.55 to 15 uM incubated for 18 hrs by luciferase reporter gene assay; details: Human alphaherpesvirus 2, filed as modulator, dose 1.55-15 µM
In short: (§1)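 Constitutive control: cells transfected (Lipofectamine 2000) with Gal4-VP16 expression plasmid (2 μg) plus 5xUAS-luciferase reporter (2 μg), 18 h; replated 10,000 cells/well, 4 h; ligand or vehicle in quadruplicate for 18 h; luciferase read by Britelite Plus; signal as fold change over vehicle-treated cells. Mean ± s.e.m. (n=4); one-way ANOVA versus vehicle.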

[1] = target: Nuclear receptor subfamily 4 group A member 2 (Homo sapiens) (UniProt P43354); assay: Modulation of full length human Nurr1 expressed in HEK293T cells co-transfected with luciferase reporter plasmid harboring NurRE response element assessed as decrease in luciferase activity at 1.55 to 15 uM incubated for 18 hrs by luciferase reporter gene assay; details: filed as modulator, dose 1.55-15 µM
Chain of Nuclear receptor subfamily 4 group A member 2 (Homo sapiens) (P43354 whole entry, the tested form may be a part): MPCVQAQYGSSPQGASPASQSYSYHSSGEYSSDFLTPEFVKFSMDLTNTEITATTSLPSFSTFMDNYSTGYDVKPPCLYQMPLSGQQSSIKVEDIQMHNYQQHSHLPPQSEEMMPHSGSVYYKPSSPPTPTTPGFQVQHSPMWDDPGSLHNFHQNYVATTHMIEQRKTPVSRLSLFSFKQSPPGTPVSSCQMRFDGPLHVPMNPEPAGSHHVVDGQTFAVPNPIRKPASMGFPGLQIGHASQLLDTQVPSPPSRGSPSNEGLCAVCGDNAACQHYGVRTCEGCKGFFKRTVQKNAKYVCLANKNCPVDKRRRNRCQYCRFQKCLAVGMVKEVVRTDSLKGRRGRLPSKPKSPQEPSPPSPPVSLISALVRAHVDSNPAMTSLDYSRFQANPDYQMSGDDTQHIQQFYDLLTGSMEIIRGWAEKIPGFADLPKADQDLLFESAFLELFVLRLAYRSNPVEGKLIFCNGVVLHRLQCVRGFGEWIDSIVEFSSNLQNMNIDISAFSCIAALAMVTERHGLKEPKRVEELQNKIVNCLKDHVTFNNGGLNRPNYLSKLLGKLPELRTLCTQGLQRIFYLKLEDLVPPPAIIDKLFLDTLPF
In short: (§2)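 Cells transfected (Lipofectamine 2000, 18 h) with full-length Nurr1 expression plasmid (2 μg) and 3xNBRE- or 3xNurRE-luciferase reporter (6 μg), no internal control normalisation; replated 10,000 cells/well, 4 h; ligand or vehicle in quadruplicate for 18 h; Britelite Plus luminescence as fold change over vehicle. Mean ± s.e.m. (n=4); one-way ANOVA versus vehicle.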

[2] = target: Nuclear receptor subfamily 4 group A member 2 (Homo sapiens) (UniProt P43354); assay: Modulation of full length human Nurr1 expressed in PC-12 cells co-transfected with luciferase reporter plasmid harboring NBRE response element assessed as decrease in luciferase activity at 1.55 to 15 uM incubated for 18 hrs by luciferase reporter gene assay; details: filed as modulator, dose 1.55-15 µM; in short: as §2
SK-N-BE(2) = assay: Cytotoxicity in human SKNBE2 cells assessed as reduction in cell viability at 1.55 to 15 uM incubated for 18 hrs by Cell Titer-Glo assay; details: dose 1.55-15 µM
In short: (§3)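 Cells seeded 1.5 million per 10-cm dish; next day replated at 10,000 cells/well in 384-well format, 4 h, then ligand or vehicle (water, ethanol or DMSO by ligand) added in quadruplicate for 18 h; viability read by CellTiter-Glo luminescence. Mean ± s.e.m. (n=4), generally 2 independent experiments; one-way ANOVA versus vehicle.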

PC-12 [3] = assay: Modulation of Gal4-fused VP16 expressed in PC12 cells co-transfected with UAS repoter gene assessed as decrease in luciferase activity at 1.55 to 15 uM incubated for 18 hrs by luciferase reporter gene assay; details: Human alphaherpesvirus 2, filed as modulator, dose 1.55-15 µM; in short: as §1
HEK-293T = assay: Cytotoxicity in human HEK293T cells assessed as reduction in cell viability at 1.55 to 15 uM incubated for 18 hrs by Cell Titer-Glo assay; details: dose 1.55-15 µM; in short: as §3
[4] = target: Nuclear receptor subfamily 4 group A member 2 (Homo sapiens) (UniProt P43354); assay: Modulation of full length human Nurr1 expressed in […] cells co-transfected with luciferase reporter plasmid harboring NurRE response element assessed as decrease in luciferase activity at 1.55 to 15 uM incubated for 18 hrs by luciferase reporter gene assay; details: SKNBE2, filed as modulator, dose 1.55-15 µM; in short: as §2
PC-12 [5] = assay: Cytotoxicity in rat PC-12 cells assessed as reduction in cell viability at 1.55 to 15 uM incubated for 18 hrs by Cell Titer-Glo assay; details: pc-12, 18 h, dose 1.55-15 µM; in short: as §3
[6] = target: Nuclear receptor subfamily 4 group A member 2 (Homo sapiens) (UniProt P43354); assay: Modulation of full length human Nurr1 expressed in […] cells co-transfected with luciferase reporter plasmid harboring NBRE response element assessed as decrease in luciferase activity at 1.55 to 15 uM incubated for 18 hrs by luciferase reporter gene assay; details: SKNBE2, filed as modulator, dose 1.55-15 µM; in short: as §2
[7] = target: Nuclear receptor subfamily 4 group A member 2 (Homo sapiens) (UniProt P43354); assay: Modulation of full length human Nurr1 expressed in HEK293T cells co-transfected with luciferase reporter plasmid harboring NBRE response element assessed as decrease in luciferase activity at 1.55 to 15 uM incubated for 18 hrs by luciferase reporter gene assay; details: filed as modulator, dose 1.55-15 µM; in short: as §2
SKNBE2 = assay: Modulation of Gal4-fused VP16 expressed in SKNBE(2) cells co-transfected with UAS repoter gene assessed as decrease in luciferase activity at 1.55 to 15 uM incubated for 18 hrs by luciferase reporter gene assay; details: Human alphaherpesvirus 2, filed as modulator, dose 1.55-15 µM; in short: as §1

CC[C@@]1(O)C(=O)OCc2c1cc1n(c2=O)Cc2cc3ccccc3nc2-1 [CAMPTOTHECIN]
Activity (HEK293T): Active | Activity [1]: Active | Activity [2]: Active | Activity (SK-N-BE(2)): Toxic | Activity (PC-12 [3]): Active | Activity (HEK-293T): Toxic | Activity [4]: Active | Activity (PC-12 [5]): Toxic | Activity [6]: Active | Activity [7]: Active | Activity (SKNBE2): Active
